≈ marks a conversion by molar mass, not a printed value.
Key:
[1] = AUC (0 to t) in female Sprague-Dawley rat at 500 mg/kg, po measured on day 1; assay type: ADME, organism-based; parameters: dose 500 mg/kg, route oral; conditions: plasma
Summary of the method: (§1)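 Sprague–Dawley rats, 5 weeks old at arrival, both sexes. Given the compound by oral gavage once daily for 14 days at 0, 250, 500 or 1000 mg/kg/day, with 0.5% methylcellulose as vehicle. Toxicokinetic parameters were determined on Day 1 and Day 14.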

[2] = molecular target: Cytochrome P450 2C9 (Homo sapiens, UniProt P11712); assay: Inhibition of CYP2C9 in human liver microsomes; assay type: ADME
Cytochrome P450 2C9, sequence (P11712 whole entry): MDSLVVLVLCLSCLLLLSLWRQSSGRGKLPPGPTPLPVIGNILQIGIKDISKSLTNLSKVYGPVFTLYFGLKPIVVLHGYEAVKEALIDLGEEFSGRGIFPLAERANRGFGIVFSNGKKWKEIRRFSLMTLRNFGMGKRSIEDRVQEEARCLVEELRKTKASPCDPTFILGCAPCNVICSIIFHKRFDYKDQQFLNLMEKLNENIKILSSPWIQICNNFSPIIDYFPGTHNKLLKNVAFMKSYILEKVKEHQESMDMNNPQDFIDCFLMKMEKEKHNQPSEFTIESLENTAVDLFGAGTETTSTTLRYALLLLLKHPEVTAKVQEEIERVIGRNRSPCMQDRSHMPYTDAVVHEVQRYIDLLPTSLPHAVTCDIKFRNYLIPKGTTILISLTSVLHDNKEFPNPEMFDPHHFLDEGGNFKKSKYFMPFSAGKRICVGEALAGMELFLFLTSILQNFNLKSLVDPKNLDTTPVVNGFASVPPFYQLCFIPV
Summary of the method: (§2)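 Pooled human liver microsomes at 0.25 mg/mL, each with a CYP-selective substrate and test compound up to 25 µM, preincubated at 37 °C. It is stopped on ice with ice-cold acetonitrile and centrifuged, and the supernatant is analysed by LC–MS/MS.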

[3] = molecular target: T1, Cytochrome P450 2B6 (Homo sapiens, UniProt P20813); assay: Inhibition of CYP2B6 in human liver microsomes; assay type: ADME; summary of the method: as §2
T1 sequence (P20813 whole entry): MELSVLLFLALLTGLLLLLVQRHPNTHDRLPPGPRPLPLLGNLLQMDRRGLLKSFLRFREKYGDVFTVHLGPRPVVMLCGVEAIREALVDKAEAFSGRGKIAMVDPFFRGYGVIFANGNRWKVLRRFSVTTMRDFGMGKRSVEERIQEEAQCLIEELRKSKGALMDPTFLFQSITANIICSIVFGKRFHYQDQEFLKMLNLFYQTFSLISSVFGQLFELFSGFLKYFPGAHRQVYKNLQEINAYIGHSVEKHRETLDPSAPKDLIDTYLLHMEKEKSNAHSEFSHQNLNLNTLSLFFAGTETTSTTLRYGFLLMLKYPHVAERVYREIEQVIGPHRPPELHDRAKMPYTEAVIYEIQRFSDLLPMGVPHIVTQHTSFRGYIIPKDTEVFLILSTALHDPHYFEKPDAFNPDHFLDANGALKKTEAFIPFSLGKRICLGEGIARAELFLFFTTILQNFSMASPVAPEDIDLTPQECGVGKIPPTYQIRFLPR

[4] = Clearance in Sprague-Dawley rat at 3 mg/kg, iv and 10 mg/kg, po; assay type: ADME, organism-based; conditions: in vivo
Summary of the method: (§3)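 Male ICR mice and 7-week-old SD rats received a 3 mg/kg intravenous bolus or a 10 mg/kg oral gavage dose. Plasma was deproteinized with acetonitrile (2 volumes) and compound measured by HPLC. Parameters came from noncompartmental analysis.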

[5] = system: Mus musculus; assay: Antidiabetic activity in glucose-treated C57BL/J6 db/db mouse assessed as reduction of glucose AUC at 30 to 100 mg/kg, po administered for 2 weeks preincubated for 30 mins followed by glucose challenge measured after 30 to 180 mins by oral glucose tolerance test relative to control; assay type: functional; parameters: scale not given: the % may be the effect or the level left
Summary of the method: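 Oral glucose tolerance test. Mice: eight-week-old male C57BL/6 or ten-week-old male C57BLKS/J db/db, fasted overnight with water. Compound or 0.5% methylcellulose vehicle given orally, then an oral 2 g/kg glucose challenge 30 min later. Tail-tip blood glucose was read just before and at 30, 60, 90, 120 and 180 min. AUC was calculated from the time–glucose curve; n = 6.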

[6] = system: Salmonella typhimurium; assay: Cytotoxicity in Salmonella typhimurium TA98 at 1.5 to 5000 ug/plate in presence of S9 fraction; assay type: organism-based; conditions: salmonella enterica subsp. enterica serovar typhimurium
Summary of the method: (§4)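 Ames reverse mutation test by direct plate incorporation in S. typhimurium TA98 and TA100, with or without Aroclor 1254-induced rat liver S9 mix. Compound in DMSO at 1.5–5000 µg/plate, plated in top agar, incubated 37 °C for about 50 h, then revertant colonies counted. Plates were checked for precipitation and cytotoxicity. A positive was a reproducible, dose-related increase in revertants of more than 2-fold.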

[7] = Tmax in female Sprague-Dawley rat at 250 mg/kg, po measured on day 14; assay type: ADME, organism-based; parameters: dose 250 mg/kg, route oral; conditions: in vivo
Summary of the method: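 Sprague–Dawley rats of both sexes, 5 weeks old at arrival, received daily oral gavage at 0, 250, 500 or 1000 mg/kg/day for 14 days. Vehicle was 0.5% methylcellulose at 10 mL/kg. Toxicokinetics were taken on Day 1 and Day 14. Necropsy was by Day 15. Testis was fixed in modified Davidson's fixative, paraffin-sectioned and H&E-stained, with histopathology on control and high-dose groups only.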

[8] = system: Canis familiaris; assay: Toxicity in Beagle dog assessed as testicular effect administered repeated dose level of 300 mg/kg/day, po administered on days 3, 6 and 8 by hematoxylin and eosin staining-based microscopy; assay type: organism-based, Canis lupus familiaris; parameters: route oral; conditions: in vivo
Summary of the method: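 Dogs received escalating oral doses of 100, 300 and 1000 mg/kg/day over 8 days (Days 3, 6 and 8 for each dose). Vehicle was 0.5% methylcellulose at 5 mL/kg. Two animals were necropsied at termination, and testes were fixed in modified Davidson's fixative, paraffin-embedded, H&E-stained and examined microscopically.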

[9] = system: Mus musculus; assay: Toxicity in C57BL/J6 db/db mouse assessed as effect on serum lipids at 30 to 100 mg/kg, po; conditions: in vivo
[10] = Volume of distribution at steady state in Sprague-Dawley rat at 3 mg/kg, iv and 10 mg/kg, po; assay type: ADME, organism-based; conditions: in vivo, read-out: Vdss
Summary of the method: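 Male ICR mice and 7-week-old SD rats received a 3 mg/kg iv bolus or a 10 mg/kg oral gavage dose. Plasma was precipitated with 2 volumes of acetonitrile and analysed by HPLC. Parameters came from noncompartmental analysis.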

[11] = AUC (0 to t) in male Sprague-Dawley rat at 500 mg/kg, po measured on day 1; assay type: ADME, organism-based; parameters: dose 500 mg/kg, route oral; conditions: plasma; summary of the method: as §1
[12] = Aqueous solubility of the compound in phosphate buffer at pH 7.4; assay type: physicochemical
[13] = system: Hepatocyte; assay: Induction of 2-Deoxy-D-[3H]-glucose uptake in rat Hepatocytes using 5.5 mM glucose after 4 hrs by liquid scintillation counting; assay type: functional
Summary of the method: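 Rat primary hepatocytes, isolated by collagenase liver perfusion, viability over 85%. Cells attached 36 h on collagen I in MEM with 10% FBS, then serum-starved 12 h. Incubated 4 h in serum-free MEM with 5.5 mM glucose and 2-deoxy-D-[3H]-glucose, with or without compound. Washed in ice-cold PBS, lysed in 0.1 N NaOH, scintillation counted, expressed as % increase over control.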

[14] = system: Salmonella typhimurium; assay: Cytotoxicity in Salmonella typhimurium TA100 at 1.5 to 5000 ug/plate in absence of S9 fraction; assay type: organism-based; conditions: salmonella enterica subsp. enterica serovar typhimurium; summary of the method: as §4
[15] = Cmax in male Sprague-Dawley rat at 500 mg/kg, po measured on day 1; assay type: ADME, organism-based; parameters: dose 500 mg/kg, route oral; conditions: in vivo; summary of the method: as §1
[16] = Cmax in ICR mouse at 3 mg/kg, iv and 10 mg/kg, po; assay type: ADME, organism-based; conditions: in vivo; summary of the method: as §3

- AUC(0-t) [1]: 19800 ng·h/mL
- IC50 [2]: 5.2 µM
- inhibition (INH) [3]: Not Active
- clearance [4]: 9.83 mL/min/kg
- Tmax [7]: 1.3 h
- Vd [10]: 0.21 L/kg
- AUC(0-t) [11]: 16900 ng·h/mL
- solubility [12]: 122 µM (≈ 65.5 µg/mL)
- Cmax [15]: 4100 ng/mL
- Cmax [16]: 11700 ng/mL
Compound: COCCOCn1ccc(NC(=O)c2cc(Oc3ccc(S(C)(=O)=O)cc3)cc(-c3ncccc3C)c2)n1
- Activity [5]: 39.8%
- Activity [6]: Non-toxic
- Activity [8]: Non-toxic
- Activity [9]: Non-toxic
- fold change (FC) [13]: 2.23
- Activity [14]: Non-toxic

— ChEMBL document CHEMBL3232870, “Discovery of 3-(4-methanesulfonylphenoxy)-N-[1-(2-methoxy-ethoxymethyl)-1H-pyrazol-3-yl]-5-(3-methylpyridin-2-yl)-benzamide as a novel glucokinase activator (GKA) for the treatment of type 2 diabetes mellitus” (Bioorg Med Chem, 2014)
